The source of these data is ChEMBL document CHEMBL1144033, “Novel trans-3,4-dimethyl-4-(3-hydroxyphenyl)piperidines as mu opioid receptor antagonists with improved opioid receptor selectivity profiles” (Bioorg Med Chem Lett, 2008).

In assay [1] the target is T1, Kappa-type opioid receptor (Homo sapiens, UniProt P41145). Put plainly: Displacement of [3H]diprenorphine from human cloned kappa opioid receptor. (In general: Loss of bound radioactivity is the signal in a displacement assay; it reports binding, not function.)
The target of assay [2] is T2, Delta-type opioid receptor (Homo sapiens, UniProt P41143). Put plainly: Displacement of [3H]diprenorphine from human cloned delta opioid receptor.
Assay [3] concerns the target T1, Kappa-type opioid receptor. Description: Displacement of [3H]diprenorphine from human cloned kappa opioid receptor at 10 uM.
In assay [4] the test system is Mus musculus. Put plainly: Antagonist activity on morphine-induced gastrointestinal antitransit effect in Swiss Webster mouse at 0.1 mg/kg, sc after 1 hr. To be noted: route subcutaneous. Also noted: scale not given: the % may be the effect or the level left. It counts as functional. The procedure, abridged: (§1)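 Male Swiss-Webster mice (20-25 g), fasted overnight, got vehicle (10% DMSO:20% cremophor EL:70% saline) or compound s.c. Morphine (3 mg/kg s.c.) followed 25 min later. After a further 10 min, mice received 0.3 mL charcoal meal (charcoal:flour:water 1:2:8, w/w/v). Small intestine removed 25 min later; %GIT = charcoal leading-edge distance/intestine length ×100.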

For assay [5], the target named is Mu-type opioid receptor (Homo sapiens) (UniProt P35372). Description: Displacement of [3H]diprenorphine from human cloned mu opioid receptor at 10 uM.
For assay [6], the target named is T2, Delta-type opioid receptor. Description: Displacement of [3H]diprenorphine from human cloned delta opioid receptor at 10 uM.
The test system of assay [7] is Mus musculus. Put plainly: Antagonist activity on morphine-induced gastrointestinal antitransit effect in Swiss Webster mouse at 1 mg/kg, sc after 1 hr. It counts as functional. On the set-up: scale not given: the % may be the effect or the level left. The settings on record: route subcutaneous. The procedure, abridged:
as §1

Assay [8] deals with Mus musculus. Description: Antagonist activity on morphine-induced gastrointestinal antitransit effect in Swiss Webster mouse at 0.3 mg/kg, po after 1 hr. It counts as functional, organism-based. Also noted: dose 0.3 mg/kg.
Assay [9] has as its system Mus musculus. Description: Antagonist activity on morphine-induced physical dependence in Swiss Webster mouse at 10 mg/kg, po. It counts as functional, organism-based. Also noted: dose 10 mg/kg.

Calls of active or inactive are those of the source. The rule behind the calls is not given here.

T1 sequence (P41145 whole entry): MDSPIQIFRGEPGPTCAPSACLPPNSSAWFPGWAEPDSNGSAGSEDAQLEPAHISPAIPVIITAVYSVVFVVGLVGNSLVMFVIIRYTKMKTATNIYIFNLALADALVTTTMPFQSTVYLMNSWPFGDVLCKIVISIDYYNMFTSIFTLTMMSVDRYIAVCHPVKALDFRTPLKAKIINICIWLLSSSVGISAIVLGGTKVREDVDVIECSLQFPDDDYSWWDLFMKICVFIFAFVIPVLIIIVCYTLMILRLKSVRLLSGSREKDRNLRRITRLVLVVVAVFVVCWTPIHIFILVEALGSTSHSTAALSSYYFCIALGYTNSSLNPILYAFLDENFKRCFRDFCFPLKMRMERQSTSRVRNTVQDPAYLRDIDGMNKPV
T2 sequence (P41143 whole entry): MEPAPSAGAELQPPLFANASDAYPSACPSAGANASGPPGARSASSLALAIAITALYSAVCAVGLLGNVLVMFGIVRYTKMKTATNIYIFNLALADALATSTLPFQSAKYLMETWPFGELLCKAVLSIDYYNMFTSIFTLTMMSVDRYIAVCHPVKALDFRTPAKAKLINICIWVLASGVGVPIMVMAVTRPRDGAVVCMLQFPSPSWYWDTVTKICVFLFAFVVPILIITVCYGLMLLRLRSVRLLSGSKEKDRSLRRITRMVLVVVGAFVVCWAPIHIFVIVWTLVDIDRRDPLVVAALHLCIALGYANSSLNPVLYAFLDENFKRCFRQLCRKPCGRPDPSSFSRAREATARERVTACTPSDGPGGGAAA
Mu-type opioid receptor (Homo sapiens), sequence (P35372 whole entry): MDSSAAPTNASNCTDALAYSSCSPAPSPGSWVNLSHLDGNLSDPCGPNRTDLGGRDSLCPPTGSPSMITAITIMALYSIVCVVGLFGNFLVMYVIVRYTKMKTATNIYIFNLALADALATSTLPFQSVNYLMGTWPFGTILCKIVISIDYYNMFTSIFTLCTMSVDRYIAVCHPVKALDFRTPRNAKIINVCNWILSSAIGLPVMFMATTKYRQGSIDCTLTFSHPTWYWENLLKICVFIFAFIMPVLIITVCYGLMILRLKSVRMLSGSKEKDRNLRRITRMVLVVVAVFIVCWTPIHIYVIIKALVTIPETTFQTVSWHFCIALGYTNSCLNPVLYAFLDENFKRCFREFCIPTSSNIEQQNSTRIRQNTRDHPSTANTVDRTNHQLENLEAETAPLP

As for `C[C@H]1CN(C[C@H](Cc2ccccc2)C(=O)N[C@@H](Cc2ccc3ccccc3c2)C(=O)O)CC[C@@]1(C)c1cccc(O)c1`, the Ki (as a rule, a measure of affinity in units of concentration, obtained from inhibition or displacement) worked out at 240 nM in assay [1] and 3.2 nM in assay [2].

Take `CCN(C(=O)CCN1CC[C@@](C)(c2cccc(O)c2)[C@@H](C)C1)[C@@H](Cc1ccccc1)C(=O)O`: the inhibition – broadly, the relative decrease from the control value, in per cent – in [3] was 44%. This molecule registered a Ki in [2] of 510 nM.

Consider `C[C@H]1CN(C[C@H](Cc2ccccc2)C(=O)NCC(=O)O)CC[C@@]1(C)c1cccc(O)c1` [ALVIMOPAN], for which the inhibitory constant (Ki) in [1] was found to be 100 nM; in assay [2], 12 nM. In addition, the Activity in the assay with Mus musculus [4] was 69%.

Turning to `C[C@H]1CN(CCC(=O)N(Cc2cccc(Cl)c2)[C@@H](Cc2ccccc2)C(=O)O)CC[C@@]1(C)c1cccc(O)c1`, the inhibition constant (Ki) in assay [1] stood at 460 nM; in assay [2], 24 nM.

Take `C[C@H]1CN(CCC(=O)N(Cc2ccccc2)[C@@H](Cc2ccccc2)C(=O)O)CC[C@@]1(C)c1cccc(O)c1`: the Ki in assay [1] is 550 nM; in assay [2], 39 nM.

The molecule `C[C@H]1CN(CCC(=O)N(C)[C@@H](Cc2ccccc2)C(=O)O)CC[C@@]1(C)c1cccc(O)c1` yielded an inhibition in assay [3] of 35%. Besides, the inhibitory constant (Ki) in assay [2] came to 620 nM.

Consider `C[C@H]1CN(CCC(=O)N[C@@H](Cc2ccc(-c3ccccc3)cc2)C(=O)O)CC[C@@]1(C)c1cccc(O)c1`, for which the values for the inhibitory constant (Ki) in [1] and in assay [2] were 1100 nM and 160 nM, respectively.

Turning to `C[C@H]1CN(C[C@H](Cc2ccccc2)C(=O)N[C@@H](CCC(=O)O)C(=O)O)CC[C@@]1(C)c1cccc(O)c1`, the inhibition in [3] came out at 26%. Further, in assay [2], the inhibitory constant (Ki) is 360 nM.

Regarding `C[C@@H](NC(=O)[C@@H](Cc1ccccc1)CN1CC[C@@](C)(c2cccc(O)c2)[C@@H](C)C1)C(=O)O`, the Ki worked out at 910 nM in assay [1] and 74 nM in assay [2].

On to `C[C@H]1CN(CCC(=O)N(CC2CC2)[C@@H](Cc2ccccc2)C(=O)O)CC[C@@]1(C)c1cccc(O)c1`, for which the inhibitory constant (Ki) in [1] stood at 2200 nM; in [2] it was 100 nM.

Regarding `C[C@H]1CN(C[C@H](Cc2ccccc2)C(=O)N[C@@H](CCc2ccccc2)C(=O)O)CC[C@@]1(C)c1cccc(O)c1`, the Ki in assay [1] worked out at 510 nM; in [2], 10 nM.

For `C[C@H]1CN(C[C@H](Cc2ccccc2)C(=O)N[C@@H](CC2CCCCC2)C(=O)O)CC[C@@]1(C)c1cccc(O)c1`, the figures for the Ki in assay [1] and in assay [2] were 720 nM and 15 nM, respectively.

Consider `C[C@H]1CN(CCC(=O)N[C@@H](CCCCN)C(=O)O)CC[C@@]1(C)c1cccc(O)c1`, for which the figures for the inhibition in assay [5], in assay [3] and in assay [6] were 45%, 3% and 11%, respectively.

Regarding `C[C@H]1CN(CCC(=O)NCC(=O)O)CC[C@@]1(C)c1cccc(O)c1`, the inhibition was 20% in [5], 4% in assay [3] and 5% in [6].

For `C[C@H]1CN(C[C@H](Cc2ccccc2)C(=O)N[C@@H](Cc2cccc3ccccc23)C(=O)O)CC[C@@]1(C)c1cccc(O)c1`, the Ki in assay [1] was found to be 83 nM; in [2], 31 nM.

The molecule `C[C@H]1CN(C[C@H](Cc2ccccc2)C(=O)N[C@@H](CC(=O)O)C(=O)O)CC[C@@]1(C)c1cccc(O)c1` came in with an inhibition in assay [3] of 27%. For the same molecule, the Ki in assay [2] came out at 500 nM.

The molecule `C[C@H]1CN(CCC(=O)N[C@@H](CC2CCCCC2)C(=O)O)CC[C@@]1(C)c1cccc(O)c1` gave an inhibition in assay [3] of 44%. Also, in [2], the inhibitory constant (Ki) stood at 170 nM.

On to `C[C@H]1CN(C[C@H](Cc2ccccc2)C(=O)N[C@@H](Cc2ccc(-c3ccccc3)cc2)C(=O)O)CC[C@@]1(C)c1cccc(O)c1`, for which the Ki is 160 nM in [1] and 8.3 nM in assay [2].

In the case of `C[C@H]1CN(CCC(=O)N(c2ccccc2)[C@@H](Cc2ccccc2)C(=O)O)CC[C@@]1(C)c1cccc(O)c1`, the inhibition constant (Ki) came out at 1400 nM in assay [1] and 67 nM in [2].

For `C[C@H]1CN(CCC(=O)N[C@@H](CCc2ccccc2)C(=O)O)CC[C@@]1(C)c1cccc(O)c1`, the results for the inhibition constant (Ki) in [1] and in assay [2] were 690 nM and 360 nM, respectively.

`C[C@H]1CN(C[C@H](Cc2ccccc2)C(=O)N[C@@H](CCCCN)C(=O)O)CC[C@@]1(C)c1cccc(O)c1`: the Activity amounted to 64% in the assay on Mus musculus [4] and 82% in the assay with Mus musculus [7]. Moreover, in the assay on Mus musculus [8], the result was Active. Also, in the assay with Mus musculus [9], the result was inactive.

In [1], `C[C@H]1CN(CCC(=O)N(CCc2ccccc2)[C@@H](Cc2ccccc2)C(=O)O)CC[C@@]1(C)c1cccc(O)c1` had a Ki of 1200 nM.

As for `C[C@H]1CN(CCC(=O)N[C@@H](Cc2ccccc2)C(=O)O)CC[C@@]1(C)c1cccc(O)c1`, the inhibition in assay [3] was 39%. This molecule also gave an inhibitory constant (Ki) in [2] of 990 nM.

In turn, `CC(C)CN(C(=O)CCN1CC[C@@](C)(c2cccc(O)c2)[C@@H](C)C1)[C@@H](Cc1ccccc1)C(=O)O` yielded a Ki in assay [1] of 2200 nM.

With `C[C@H]1CN(CCC(=O)N(Cc2ccc(-c3ccccc3)cc2)[C@@H](Cc2ccccc2)C(=O)O)CC[C@@]1(C)c1cccc(O)c1`, the values for the inhibition constant (Ki) in [1] and in [2] were 230 nM and 52 nM, respectively.

Turning to `C[C@H](NC(=O)[C@@H](Cc1ccccc1)CN1CC[C@@](C)(c2cccc(O)c2)[C@@H](C)C1)C(=O)O`, the results for the Ki in assay [1] and in [2] were 67 nM and 22 nM, respectively.

As to `C[C@H]1CN(C[C@H](Cc2ccccc2)C(=O)N[C@@H](Cc2ccccc2)C(=O)O)CC[C@@]1(C)c1cccc(O)c1`, the inhibition constant Ki in assay [1] came out at 250 nM; in assay [2], 15 nM.
